Measured values as given in publication PMC4704638 (Brazilian Journal of Microbiology, 2015).

Test system: Streptomyces canarius L-glutaminase
Assay: ammonia release, Lineweaver-Burk plot
Type: biochemical
Settings: read-out: Km (mmol ^-1); 10-100 mM substrate
Summary of the method: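 Purified enzyme (ammonium sulphate 50-80% cut, dialysis, DEAE-cellulose; 132.2 U/mg protein) in potassium phosphate buffer pH 8 with L-glutamine, L-asparagine or L-aspartic acid, each separately at 10-100 mM, under standard assay conditions. Deaminating activity read as liberated NH3, expressed as µmol per min per mg protein. Km and Vmax from Lineweaver-Burk fit of 1/S versus 1/activity.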

Q: For `N[C@@H](CC(=O)O)C(=O)O` [L-aspartic acid], which Km is on record?
A: 5380 µM

Q: Which Km does the source give for `NC(=O)CC[C@H](N)C(=O)O` [L-glutamine] here?
A: 129 µM

Q: With `NC(=O)C[C@H](N)C(=O)O` [L-asparagine] as the compound, how does the Km read?
A: 137 µM
